In ChEMBL document CHEMBL1153319, “Dancing of the second aromatic residue around the 6,8-diazabicyclo[3.2.2]nonane framework: influence on sigma receptor affinity and cytotoxicity” (J Med Chem, 2009):
pIC50, pKi: −log10 of the molar value.

Tests used:
[1] = Displacement of [3H]1,3-ditolylguanine from sigma 2 receptor in rat liver membrane by solid scintillation analysis; type: cell membranes
[2] = system: MCF7; assay: Cytotoxicity against human MCF7 cells after 96 hrs by crystal violet staining; type: functional, cell-based; conditions: MCF7, 96 h
How it was run: (§1)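 Human tumour lines from DSMZ given a 20 µM primary screen for 96 h at 37 °C. Those cutting growth >50% versus untreated controls were then tested at 5 serial dilutions (DMSO stocks) for 96 h. Remaining cell density read by crystal violet staining. IC50 from least-squares dose-response fit using concentrations giving T/C 10–90%.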

[3] = biological target: Sigma non-opioid intracellular receptor 1 (Cavia porcellus) (UniProt Q60492); assay: Displacement of [3H](+)-pentazocine from sigma 1 receptor in guinea pig brain membrane at 1 uM by scintillation analysis; type: cell membranes
How it was run: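 Guinea pig brain homogenate (about 75 µg protein) incubated with test compound, 2 nM [3H]-(+)-pentazocine (Kd 2.9 nM) in 50 mM Tris pH 7.4, 180 min at 37 °C. Nonspecific binding with 10 µM unlabeled (+)-pentazocine. Rapid filtration, water washes, solid scintillator counting. Ki by Cheng–Prusoff from six-concentration competition curves, triplicates, mean ± SEM of three experiments; single-point lines give inhibition at 1 µM.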

[4] = system: 5637; assay: Cytotoxicity against human 5637 cells after 96 hrs by crystal violet staining; type: functional, cell-based; conditions: Homo sapiens, 5637, 96 h; how it was run: as §1
[5] = Cytotoxicity against human LCLC-103H cells after 96 hrs by crystal violet staining; type: functional, cell-based; how it was run: as §1
[6] = system: RT-4; assay: Cytotoxicity against human RT4 cells after 96 hrs by crystal violet staining; type: functional, cell-based; conditions: RT-4, 96 h; how it was run: as §1
[7] = system: DAN-G; assay: Cytotoxicity against human DAN-G cells after 96 hrs by crystal violet staining; type: functional, cell-based; how it was run: as §1
[8] = system: A-427; assay: Cytotoxicity against human A427 cells after 96 hrs by crystal violet staining; type: functional, cell-based; conditions: A-427, 96 h; how it was run: as §1
[9] = biological target: Sigma non-opioid intracellular receptor 1 (Cavia porcellus, UniProt Q60492); assay: Displacement of [3H](+)-pentazocine from sigma 1 receptor in guinea pig brain membrane by scintillation analysis; type: cell membranes
[10] = species on record: Rattus norvegicus; assay: Displacement of [3H]1,3-ditolylguanine from sigma 2 receptor in rat liver membrane by solid scintillation analysis at 1 uM; type: cell membranes

Sigma non-opioid intracellular receptor 1 (Cavia porcellus), sequence (Q60492 whole entry): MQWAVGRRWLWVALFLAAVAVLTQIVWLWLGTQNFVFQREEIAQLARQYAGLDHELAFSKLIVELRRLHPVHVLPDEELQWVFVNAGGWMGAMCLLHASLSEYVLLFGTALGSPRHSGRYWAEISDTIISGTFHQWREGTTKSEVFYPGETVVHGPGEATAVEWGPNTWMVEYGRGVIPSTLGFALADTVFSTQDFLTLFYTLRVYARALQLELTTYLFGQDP
Sigma non-opioid intracellular receptor 1, sequence (Q60492 whole entry): as above

Row | Structure (SMILES) | pKi [1] | pIC50 [2] | Activity [3] [%] | pIC50 [4] | pIC50 [5] | pIC50 [6] | pIC50 [7] | pIC50 [8] | pKi [9] | Activity [10] [%]
1 | C=CCN1C[C@H]2[C@@H](Oc3ccccc3)CC[C@@H]1CN2Cc1ccc(OC)cc1 | 6.06 | 5.03 | 29 | 5.01 | < 4.70 | 4.75 | 4.97 | 5.20 | – | –
2 | C=CCN1C[C@@H]2c3[nH]c4ccccc4c3C[C@H]1CN2Cc1ccc(OC)cc1 | 4.63 | 4.65 | 44 | 4.95 | 4.89 | 4.95 | 5.11 | 4.91 | – | –
3 | C=CCN1C[C@H]2/C(=C\c3ccccc3)CC[C@@H]1CN2Cc1ccc(OC)cc1OC | 6.17 | 5.14 | – | 5.21 | 4.90 | 5.09 | 5.05 | 5.51 | 6.50 | –
4 | C=CCN1C[C@@H]2[C@@H](Oc3ccccc3)CC[C@H]1CN2Cc1ccc(OC)cc1OC | 5.68 | 4.94 | – | 4.85 | < 4.70 | < 4.70 | 4.89 | 5.05 | 5.80 | –
5 | C=CCN1C[C@@H]2c3[nH]c4ccc(OC)cc4c3C[C@H]1CN2Cc1ccc(OC)cc1 | – | 4.59 | – | 4.97 | < 4.70 | < 4.70 | < 4.70 | 4.88 | 4.98 | 0
6 | COc1ccc(CN2C[C@@H]3[C@@H](c4ccccc4)CC(=O)[C@H]2CN3Cc2ccccc2)cc1 | – | – | 8 | – | < 4.70 | – | < 4.70 | – | – | 0
7 | C=CCN1C[C@@H]2[C@@H](OCc3ccccc3)CC[C@H]1CN2Cc1ccc(OC)cc1OC | 6.23 | 5.28 | – | 5.28 | 5.08 | 5.37 | 5.20 | 5.90 | 6.41 | –
8 | C=CCN1C[C@@H]2[C@@H](Oc3ccccc3)CC[C@H]1CN2Cc1ccc(OC)cc1 | 5.08 | 4.92 | – | 4.80 | < 4.70 | 4.70 | 4.94 | 5.25 | 5.26 | –
9 | C=CCN1C[C@H]2[C@H](OCc3ccccc3)CC[C@@H]1CN2Cc1ccc(OC)cc1OC | 4.64 | 5.27 | – | 5.29 | 5.09 | 5.20 | 5.15 | 5.44 | 5.90 | –
10 | C=CCN1C[C@H]2[C@@H](OCc3ccccc3)CC[C@@H]1CN2Cc1ccc(OC)cc1OC | 5.55 | 5.23 | 13 | 5.12 | 5.06 | 5.23 | 5.23 | 5.45 | – | –
11 | Cc1ccccc1NC(=N)Nc1ccccc1C [DITOLYLGUANIDINE] | 7.38 | – | – | – | – | – | – | – | – | –
12 | COc1ccc(CN2C[C@H]3C(c4ccccc4)CC(=O)[C@@H]2CN3Cc2ccccc2)cc1 (single isomer, unassigned; form 1) | – | – | 25 | – | – | – | – | – | – | 0
13 | C=CCN1C[C@@H]2c3[nH]c4ccccc4c3C[C@H]1CN2Cc1ccc(OC)cc1OC | 5.47 | – | 13 | – | < 4.70 | < 4.70 | – | – | – | –
14 | C=CCN1C[C@H]2N(Cc3ccc(OC)cc3)C[C@@H]1CC[C@]21Cc2ccccc2CO1 | – | – | 36 | – | – | – | – | – | – | 58
15 | C=CCN1C[C@@H]2c3nc4ccccc4c(C)c3C[C@H]1CN2Cc1ccc(OC)cc1OC | 5.08 | – | – | – | – | – | – | – | 5.26 | –
16 | COc1ccc(CN2C[C@H]3C(c4ccccc4)CC(=O)[C@@H]2CN3Cc2ccccc2)cc1 (single isomer, unassigned; form 2) | – | 4.72 | – | 4.98 | 4.70 | 4.80 | 5.00 | 5.10 | – | –
17 | C=CCN1C[C@@H]2/C(=C\c3ccccc3)CC[C@H]1CN2Cc1ccc(OC)cc1OC | 6.80 | 5.21 | – | 5.29 | 4.96 | 5.05 | 5.14 | 5.37 | 6.33 | –
18 | C=CCN1C[C@H]2c3nc4ccccc4c(C)c3C[C@@H]1CN2Cc1ccc(OC)cc1OC | 5.25 | 4.83 | – | 4.85 | 4.88 | 4.97 | 5.18 | 5.03 | 5.79 | –
